Source: ChEMBL document CHEMBL1124495 (1989)
In brackets after ≈: the same amount, converted by molar mass.

Columns and labels:
Type in all cases: functional
Pseudomonas aeruginosa = experiment: Antibacterial activity carried out in vitro against Pseudomonas aeruginosa K84-16
Staphylococcus aureus [1] = experiment: Antibacterial activity carried out in vitro against Staphylococcus aureus ATCC 29213
Staphylococcus aureus [2] = experiment: Antibacterial activity carried out in vitro against Staphylococcus aureus Smith(MP)
Staphylococcus aureus [3] = experiment: Antibacterial activity carried out in vitro against Staphylococcus aureus K82-26
Enterococcus faecalis = experiment: Antibacterial activity carried out in vitro against Streptococcus faecalis UCI 85-30
Escherichia coli [4] = experiment: Antibacterial activity carried out in vitro against Escherichia coli MOR 84-20
Escherichia coli [5] = experiment: Antibacterial activity carried out in vitro against Escherichia coli ATCC 25922
Escherichia coli [6] = experiment: Antibacterial activity carried out in vitro against Escherichia coli #311(MP)
Staphylococcus aureus [7] = experiment: Antibacterial activity carried out in vitro against Staphylococcus aureus VGH 84-47
Enterobacter cloacae = experiment: Antibacterial activity carried out in vitro against Enterobacter cloacae VHG 84-39
Klebsiella pneumoniae = experiment: Antibacterial activity carried out in vitro against Klebsiella pneumoniae CMC 84-31
Serratia marcescens = experiment: Antibacterial activity carried out in vitro against Serratia marcescens MOR 84-41
Escherichia coli [8] = experiment: Activity was determined after peroral administration against Escherichia coli #311(MP) in mouse protection test; details: po
Summary of the method: (§1)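 CD-1 female mice (20 ± 2 g) infected intraperitoneally with 0.5 mL standardized bacterial suspension: E. coli #311 in trypticase-soy broth, S. aureus Smith in 5% hog gastric mucin. Treated 0.5 h post-infection, oral or subcutaneous, 2-fold dose increments in 0.5 mL 0.2% aqueous agar, five mice per dose. 7-day survival pooled from three tests; ED50 by probit analysis.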

Staphylococcus aureus [9] = experiment: Activity was determined after peroral administration against Staphylococcus aureus Smith(MP) in mouse protection test; details: po; summary of the method: as §1
Escherichia coli [10] = experiment: Activity was determined after subcutaneous administration against Escherichia coli #311(MP) in mouse protection test; details: sc; summary of the method: as §1
Staphylococcus aureus [11] = experiment: Activity was determined after subcutaneous administration against Staphylococcus aureus Smith(MP) in mouse protection test; details: sc; summary of the method: as §1

Row | Structure (SMILES) | MIC (Pseudomonas aeruginosa) [µg/mL] | MIC (Staphylococcus aureus [1]) [µg/mL] | MIC (Staphylococcus aureus [2]) [µg/mL] | MIC (Staphylococcus aureus [3]) [µg/mL] | MIC (Enterococcus faecalis) [µg/mL] | MIC (Escherichia coli [4]) [µg/mL] | MIC (Escherichia coli [5]) [µg/mL] | MIC (Escherichia coli [6]) [µg/mL] | MIC (Staphylococcus aureus [7]) [µg/mL] | MIC (Enterobacter cloacae) [µg/mL] | MIC (Klebsiella pneumoniae) [µg/mL] | MIC (Serratia marcescens) [µg/mL] | ED50 (Escherichia coli [8]) [mg/kg] | ED50 (Staphylococcus aureus [9]) [mg/kg] | ED50 (Escherichia coli [10]) [mg/kg] | ED50 (Staphylococcus aureus [11]) [mg/kg]
1 | CCn1cc(C(=O)O)c(=O)c2c(N3CCOCC3)c(F)c(F)c(F)c21 | > 128 | 128 (≈ 359 µM) | 64 (≈ 180 µM) | 32 (≈ 89.8 µM) | > 128 | > 128 | > 128 | > 128 | 128 (≈ 359 µM) | > 128 | > 128 | > 128 | – | – | – | –
2 | CCn1cc(C(=O)O)c(=O)c2c(N3CCN(C)CC3)c(F)c(F)c(F)c21 | > 128 | > 128 | > 128 | > 128 | > 128 | > 128 | > 128 | > 128 | > 128 | > 128 | > 128 | > 128 | – | – | – | –
3 | CC(C)n1cc(C(=O)O)c(=O)c2c(F)c(F)c(N3CCN(C)CC3)c(F)c21 | > 128 | 64 (≈ 167 µM) | 32 (≈ 83.5 µM) | 16 (≈ 41.7 µM) | > 128 | 4 (≈ 10.4 µM) | 4 (≈ 10.4 µM) | 4 (≈ 10.4 µM) | 32 (≈ 83.5 µM) | 8 (≈ 20.9 µM) | 8 (≈ 20.9 µM) | 4 (≈ 10.4 µM) | – | – | – | –
4 | CCn1cc(C(=O)O)c(=O)c2c(F)c(F)c(N3CCN(C)CC3)c(F)c21 | 32 (≈ 86.6 µM) | 2 (≈ 5.42 µM) | 2 (≈ 5.42 µM) | 2 (≈ 5.42 µM) | 32 (≈ 86.6 µM) | 0.25 (≈ 0.677 µM) | 0.12 (≈ 0.325 µM) | 0.25 (≈ 0.677 µM) | 2 (≈ 5.42 µM) | 0.5 (≈ 1.35 µM) | 0.5 (≈ 1.35 µM) | 0.25 (≈ 0.677 µM) | – | – | – | –
5 | CCn1cc(C(=O)O)c(=O)c2c(F)c(F)c(N3CCOCC3)c(F)c21 | 64 (≈ 180 µM) | 1 (≈ 2.81 µM) | 1 (≈ 2.81 µM) | 1 (≈ 2.81 µM) | 32 (≈ 89.8 µM) | 4 (≈ 11.2 µM) | 4 (≈ 11.2 µM) | 2 (≈ 5.61 µM) | 1 (≈ 2.81 µM) | 4 (≈ 11.2 µM) | 4 (≈ 11.2 µM) | 1 (≈ 2.81 µM) | – | – | – | –
6 | CN1CCN(c2c(F)c(F)c3c(=O)c(C(=O)O)cn(-c4ccc(F)cc4)c3c2F)CC1 | 32 (≈ 73.5 µM) | 2 (≈ 4.59 µM) | 2 (≈ 4.59 µM) | 2 (≈ 4.59 µM) | 64 (≈ 147 µM) | 2 (≈ 4.59 µM) | 2 (≈ 4.59 µM) | 1 (≈ 2.3 µM) | 4 (≈ 9.19 µM) | 4 (≈ 9.19 µM) | 2 (≈ 4.59 µM) | 2 (≈ 4.59 µM) | – | – | – | –
7 | CN1CCN(c2c(F)c(F)c3c(=O)c(C(=O)O)cn(C4CC4)c3c2F)CC1 | 4 (≈ 10.5 µM) | 0.5 (≈ 1.31 µM) | 0.25 (≈ 0.656 µM) | 0.5 (≈ 1.31 µM) | 4 (≈ 10.5 µM) | 0.06 (≈ 0.157 µM) | 0.015 (≈ 0.0393 µM) | 0.03 (≈ 0.0787 µM) | 0.5 (≈ 1.31 µM) | 0.06 (≈ 0.157 µM) | 0.06 (≈ 0.157 µM) | 0.06 (≈ 0.157 µM) | 0.5 | 3.6 | 0.35 | 2.1
8 | CCn1cc(C(=O)O)c(=O)c2c(F)c(F)c(N3CCCC3)c(F)c21 | > 128 | 0.5 (≈ 1.47 µM) | 0.25 (≈ 0.735 µM) | 0.5 (≈ 1.47 µM) | > 128 | 4 (≈ 11.8 µM) | 2 (≈ 5.88 µM) | 2 (≈ 5.88 µM) | 0.25 (≈ 0.735 µM) | > 128 | > 128 | 0.5 (≈ 1.47 µM) | – | – | – | –
9 | CCn1cc(C(=O)O)c(=O)c2c(N3CCCC3)c(F)c(N3CCCC3)c(F)c21 | > 128 | > 128 | 128 (≈ 327 µM) | 8 (≈ 20.4 µM) | > 128 | > 128 | > 128 | 128 (≈ 327 µM) | 8 (≈ 20.4 µM) | > 128 | > 128 | > 128 | – | – | – | –
10 | CCn1cc(C(=O)O)c(=O)c2cc(F)c(N3CCN(C)CC3)c(F)c21 | 4 (≈ 11.4 µM) | 0.5 (≈ 1.42 µM) | 0.5 (≈ 1.42 µM) | 0.5 (≈ 1.42 µM) | 8 (≈ 22.8 µM) | 0.12 (≈ 0.342 µM) | 0.06 (≈ 0.171 µM) | 0.06 (≈ 0.171 µM) | 0.5 (≈ 1.42 µM) | 0.25 (≈ 0.712 µM) | 0.25 (≈ 0.712 µM) | 0.12 (≈ 0.342 µM) | – | – | – | –
11 | CCn1cc(C(=O)O)c(=O)c2c(F)c(F)c(N3CCSCC3)c(F)c21 | 64 (≈ 172 µM) | 1 (≈ 2.69 µM) | 0.5 (≈ 1.34 µM) | 1 (≈ 2.69 µM) | 32 (≈ 85.9 µM) | 4 (≈ 10.7 µM) | 4 (≈ 10.7 µM) | 4 (≈ 10.7 µM) | 1 (≈ 2.69 µM) | 8 (≈ 21.5 µM) | 8 (≈ 21.5 µM) | 2 (≈ 5.37 µM) | – | – | – | –
12 | O=C(O)c1cn(C2CC2)c2cc(N3CCNCC3)c(F)cc2c1=O [CIPROFLOXACIN] | – | 1 (≈ 3.02 µM) | 0.12 (≈ 0.362 µM) | 0.5 (≈ 1.51 µM) | 2 (≈ 6.04 µM) | – | – | – | 1 (≈ 3.02 µM) | – | 0.03 (≈ 0.0905 µM) | 0.008 (≈ 0.0241 µM) | – | – | – | –
13 | CCn1cc(C(=O)O)c(=O)c2cc(F)c(N3CCN(C)CC3)cc21 [PEFLOXACIN] | 4 (≈ 12 µM) | 0.5 (≈ 1.5 µM) | 0.25 (≈ 0.75 µM) | 0.5 (≈ 1.5 µM) | 4 (≈ 12 µM) | – | 0.06 (≈ 0.18 µM) | – | 0.5 (≈ 1.5 µM) | – | 0.25 (≈ 0.75 µM) | – | 1.1 | 3.1 | 0.4 | 2
